Test results published in ChEMBL document CHEMBL1921707 (J Med Chem, 2011).

Legend:
Type in all cases: cell-based
[1] = target: Histamine H4 receptor (Homo sapiens, UniProt Q9H3N8); assay: Displacement of [3H]histamine from human H4 receptor expressed in HEK293 cells after 1 to 1.5 hrs by scintillation counting
[2] = target: Histamine H3 receptor (Homo sapiens, UniProt Q9Y5N1); assay: Displacement of [3H]histamine from human H3 receptor expressed in HEK293 cells after 1 to 1.5 hrs by scintillation counting
Chain of Histamine H3 receptor (Q9Y5N1 whole entry): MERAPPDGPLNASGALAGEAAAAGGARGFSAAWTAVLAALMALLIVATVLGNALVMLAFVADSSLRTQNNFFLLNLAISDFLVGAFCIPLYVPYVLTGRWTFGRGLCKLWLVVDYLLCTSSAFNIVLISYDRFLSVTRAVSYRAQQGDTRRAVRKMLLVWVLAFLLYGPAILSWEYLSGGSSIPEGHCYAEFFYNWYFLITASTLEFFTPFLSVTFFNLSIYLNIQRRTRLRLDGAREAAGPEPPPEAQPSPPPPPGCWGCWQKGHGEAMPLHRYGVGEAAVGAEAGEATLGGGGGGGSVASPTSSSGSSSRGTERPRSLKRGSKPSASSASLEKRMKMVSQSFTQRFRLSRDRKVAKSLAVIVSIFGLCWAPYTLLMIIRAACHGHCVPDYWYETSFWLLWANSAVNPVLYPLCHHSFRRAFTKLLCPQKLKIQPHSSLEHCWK

[3] = target: Histamine H4 receptor (Homo sapiens, UniProt Q9H3N8, E182Q); assay: Displacement of [3H]JNJ7777120 from human H4 receptor E5.46Q mutant expressed in HEK293 cells after 1 to 1.5 hrs by scintillation counting
Chain of Histamine H4 receptor (Homo sapiens, UniProt Q9H3N8, E182Q) (Q9H3N8 whole entry E182Q): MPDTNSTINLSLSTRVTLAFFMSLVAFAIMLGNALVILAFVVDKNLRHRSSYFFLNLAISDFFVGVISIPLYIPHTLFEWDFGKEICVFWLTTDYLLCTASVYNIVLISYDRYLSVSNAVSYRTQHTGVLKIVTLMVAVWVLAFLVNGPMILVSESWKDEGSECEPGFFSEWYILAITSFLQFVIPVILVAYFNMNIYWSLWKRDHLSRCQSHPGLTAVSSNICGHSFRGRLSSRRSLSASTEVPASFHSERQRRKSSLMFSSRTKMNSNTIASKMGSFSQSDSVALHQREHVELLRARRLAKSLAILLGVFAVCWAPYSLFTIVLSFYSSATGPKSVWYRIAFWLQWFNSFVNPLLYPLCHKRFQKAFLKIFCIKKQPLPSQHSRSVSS
Method in brief: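 HEK293T cells transiently transfected (PEI method) with human H4R E5.46Q cDNA, membranes harvested 2 days later. Crude membranes in 50 mM Tris-HCl pH 7.4 with ~10 nM [3H]JNJ-7777120 and compound at 1 pM to 0.1 mM, room temperature, shaking. Separation by filtration on PEI-presoaked GF/C, ice-cold Tris washes. pKi as mean ± SEM of at least three experiments run in triplicate.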

[4] = target: Histamine H4 receptor (Homo sapiens, UniProt Q9H3N8, T323M); assay: Displacement of [3H]histamine from human H4 receptor T6.55M mutant expressed in HEK293 cells after 1 to 1.5 hrs by scintillation counting
Chain of Histamine H4 receptor (Homo sapiens, UniProt Q9H3N8, T323M) (Q9H3N8 whole entry T323M): as the sequence (Q9H3N8 whole entry E182Q) above, with Q182E, T323M counted along it

[5] = target: Histamine H4 receptor (Homo sapiens, UniProt Q9H3N8, T178A); assay: Displacement of [3H]histamine from human H4 receptor T5.42A mutant expressed in HEK293 cells after 1 to 1.5 hrs by scintillation counting
Chain of Histamine H4 receptor (Homo sapiens, UniProt Q9H3N8, T178A) (Q9H3N8 whole entry T178A): as the sequence (Q9H3N8 whole entry E182Q) above, with T178A, Q182E counted along it

[6] = target: Histamine H4 receptor (Homo sapiens, UniProt Q9H3N8, N147Y); assay: Displacement of [3H]histamine from human H4 receptor N4.57Y mutant expressed in HEK293 cells after 1 to 1.5 hrs by scintillation counting
Chain of Histamine H4 receptor (Homo sapiens, UniProt Q9H3N8, N147Y) (Q9H3N8 whole entry N147Y): as the sequence (Q9H3N8 whole entry E182Q) above, with N147Y, Q182E counted along it

[7] = target: Histamine H4 receptor (Homo sapiens, UniProt Q9H3N8, Q347L); assay: Displacement of [3H]histamine from human H4 receptor Q7.42L mutant expressed in HEK293 cells after 1 to 1.5 hrs by scintillation counting
Chain of Histamine H4 receptor (Homo sapiens, UniProt Q9H3N8, Q347L) (Q9H3N8 whole entry Q347L): as the sequence (Q9H3N8 whole entry E182Q) above, with Q182E, Q347L counted along it

[8] = target: Histamine H4 receptor (Homo sapiens, UniProt Q9H3N8, V102A); assay: Displacement of [3H]histamine from human H4 receptor V3.40A mutant expressed in HEK293 cells after 1 to 1.5 hrs by scintillation counting
Chain of Histamine H4 receptor (Homo sapiens, UniProt Q9H3N8, V102A) (Q9H3N8 whole entry V102A): as the sequence (Q9H3N8 whole entry E182Q) above, with V102A, Q182E counted along it

Chain of Histamine H4 receptor (Homo sapiens, UniProt Q9H3N8) (Q9H3N8 whole entry): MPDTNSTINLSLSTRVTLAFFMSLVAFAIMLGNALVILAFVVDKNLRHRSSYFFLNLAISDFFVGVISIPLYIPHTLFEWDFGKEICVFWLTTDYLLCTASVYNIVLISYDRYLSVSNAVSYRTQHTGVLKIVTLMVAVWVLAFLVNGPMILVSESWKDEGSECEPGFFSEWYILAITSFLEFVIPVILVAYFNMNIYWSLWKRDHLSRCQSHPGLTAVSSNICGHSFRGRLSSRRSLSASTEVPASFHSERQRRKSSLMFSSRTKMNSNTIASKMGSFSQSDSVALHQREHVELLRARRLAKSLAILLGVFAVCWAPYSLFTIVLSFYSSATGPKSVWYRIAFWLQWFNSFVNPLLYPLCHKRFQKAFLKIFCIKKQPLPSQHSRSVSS

**Q.** Which results are given for `c1ccc(CN/C(=N/C2CCCC2)SCCCc2c[nH]cn2)cc1`?
**A.** Ki [1]: 42.7 nM; Ki [2]: 42.7 nM

**Q.** `c1ccc(CN/C(=N/C2CCCCC2)SCCCc2c[nH]cn2)cc1` was tested. Which Ki [1] did it give?
**A.** Its Ki is 75.9 nM.

**Q.** And the Ki [2]?
**A.** Its Ki is 9.77 nM.

**Q.** How did the Ki [1] turn out when `CCCCN/C(=N/C1CCCC1)SCCCc1c[nH]cn1` was run?
**A.** Its Ki is 16.2 nM.

**Q.** And the Ki [2]?
**A.** Its Ki is 46.8 nM.

**Q.** With `Clc1ccc(C/N=C(/NC2CCCCC2)SCCCc2c[nH]cn2)cc1Cl` as the compound, how does the Ki [1] read?
**A.** Its Ki is 148 nM.

**Q.** And the Ki [2]?
**A.** The Ki was 1.02 nM.

**Q.** For `CCCCN/C(=N/Cc1ccc(Cl)cc1)SCCCc1c[nH]cn1`, which Ki [1] is on record?
**A.** The Ki was 89.1 nM.

**Q.** And the Ki [2]?
**A.** Its Ki is 4.9 nM.

**Q.** Which results are given for `Clc1ccc(C/N=C(/NCc2ccccc2)SCCCc2c[nH]cn2)cc1`?
**A.** Ki [1]: 229 nM; Ki [2]: 17 nM

**Q.** How did the Ki [1] turn out when `Clc1ccc(C/N=C(/NCc2ccccc2)SCCCc2c[nH]cn2)cc1Cl` was run?
**A.** The Ki was 380 nM.

**Q.** What about the Ki [2] of the same compound?
**A.** The Ki was 32.4 nM.

**Q.** What does the source list for `c1nc(CCCS/C(=N\C2CCCC2)NC2CCCCC2)c[nH]1`?
**A.** Ki [1]: 31.6 nM; Ki [2]: 18.6 nM

**Q.** Which Ki [1] does the source give for `CC(C)(C)N/C(=N/C1CCCC1)SCCCc1c[nH]cn1` here?
**A.** The Ki was 29.5 nM.

**Q.** And the Ki [2]?
**A.** Its Ki is 67.6 nM.

**Q.** With `CCCCN/C(=N/Cc1ccc(Cl)c(Cl)c1)SCCCc1c[nH]cn1` as the compound, how does the Ki [1] read?
**A.** Its Ki is 89.1 nM.

**Q.** What about the Ki [2] of the same compound?
**A.** Its Ki is 4.68 nM.

**Q.** With `N#Cc1ccc(C/N=C(/NC2CCCCC2)SCCCc2c[nH]cn2)cc1` as the compound, how does the Ki [1] read?
**A.** Its Ki is 126 nM.

**Q.** What about the Ki [2] of the same compound?
**A.** The Ki was 1.62 nM.

**Q.** With `O=[N+]([O-])c1ccc(C/N=C(/NC2CCCCC2)SCCCc2c[nH]cn2)cc1` as the compound, how does the Ki [1] read?
**A.** Its Ki is 135 nM.

**Q.** And the Ki [2]?
**A.** The Ki was 1.15 nM.

**Q.** How did the Ki [3] turn out when `Clc1ccc(CN=C(NC2CCCCC2)SCCCc2cnc[nH]2)cc1` was run?
**A.** The Ki was 158 nM.

**Q.** What about the Ki [4] of the same compound?
**A.** The Ki was 12.6 nM.

**Q.** And the Ki [5]?
**A.** Its Ki is 12.6 nM.

**Q.** What about the Ki [1] of the same compound?
**A.** Its Ki is 47.9 nM.

**Q.** And the Ki [6]?
**A.** The Ki was 316 nM.

**Q.** What about the Ki [7] of the same compound?
**A.** The Ki was 12.6 nM.

**Q.** And the Ki [2]?
**A.** Its Ki is 1.05 nM.

**Q.** What about the Ki [8] of the same compound?
**A.** The Ki was 63.1 nM.

**Q.** For `NC(=NCc1ccc(Cl)cc1)SCCCc1cnc[nH]1` [CLOBENPROPIT], which Ki [3] is on record?
**A.** Its Ki is 50.1 nM.

**Q.** What about the Ki [4] of the same compound?
**A.** The Ki was 1.58 nM.

**Q.** And the Ki [5]?
**A.** Its Ki is 2.51 nM.

**Q.** And the Ki [6]?
**A.** Its Ki is 15.8 nM.

**Q.** And the Ki [7]?
**A.** The Ki was 1 nM.

**Q.** What about the Ki [8] of the same compound?
**A.** Its Ki is 10 nM.
